Tested on: U2OS
Assay: Multiplex assay against U2OS
Format: toxicity, cell-based
Details: human
Outline: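 Phenotypes for tubulin, mitochondrial mass and membrane permeability are expressed as per cents of healthy-nucleus cells. Cells were stained live at seeding with Hoechst33342, BioTracker Green Microtubule Cytoskeleton Dye, MitoTracker Red and Annexin V Alexa Fluor 680, then imaged after compound addition on a CQ1 microscope at 37°C and 5% CO2. Machine-learning gating in CellPathfinder separated Hoechst high-intensity objects from normal cells, divided normal cells by nuclear state (healthy, pyknosed, fragmented) and divided pyknosed cells into mitotic or apoptotic.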

[1] = 12 h, 1 µM, compound concentration 1 uM, replicate 1
[2] = 12 h, 1 µM, compound concentration 1 uM, replicate 2
[3] = 12 h, 10 µM, compound concentration 10 uM, replicate 1
[4] = 12 h, 10 µM, compound concentration 10 uM, replicate 2
[5] = 24 h, 1 µM, compound concentration 1 uM, replicate 1
[6] = 24 h, 1 µM, compound concentration 1 uM, replicate 2
[7] = 24 h, 10 µM, compound concentration 10 uM, replicate 1
[8] = 24 h, 10 µM, compound concentration 10 uM, replicate 2
[9] = 48 h, 1 µM, compound concentration 1 uM, replicate 1
[10] = 48 h, 1 µM, compound concentration 1 uM, replicate 2
[11] = 48 h, 10 µM, compound concentration 10 uM, replicate 1
[12] = 48 h, 10 µM, compound concentration 10 uM, replicate 2

For `Cc1ccc(C(C)(O)c2nc3ccccc3s2)c(C)c1` (centres undefined), the “Population Apoptotic (%)” value [1] was 86%, the “Population Fragmented Nuclei (%)” value [1] was 19% and the “Population Healthy Nuclei (%)” value [1] was 70%. For the same compound, the “Population Hoechst High Intensity Objects (%)” value [1] was 3%, the “Population Membrane Permeable-Phenotype (%)” value [1] was 4% and the “Population Mitochondria Different-Phenotype (%)” value [1] was 1%. The “Population Mitotic Cells (%)” value [1] was 13%, the “Population Normal (%)” value [1] was 96% and the “Population Pyknosed Nuclei (%)” value [1] was 9%. For the same compound, the “Population Tubulin-Different-Phenotype (%)” value [1] was 2%, the “Total Cell Count” value [1] was 249 and the “Population Apoptotic (%)” value [2] was 100%. For the same compound, the “Population Fragmented Nuclei (%)” value [2] was 17%, the “Population Healthy Nuclei (%)” value [2] was 78% and the “Population Hoechst High Intensity Objects (%)” value [2] was 0%. For the same compound, the “Population Membrane Permeable-Phenotype (%)” value [2] was 9%, the “Population Mitochondria Different-Phenotype (%)” value [2] was 4% and the “Population Mitotic Cells (%)” value [2] was 0%. The “Population Normal (%)” value [2] was 99%, the “Population Pyknosed Nuclei (%)” value [2] was 3% and the “Population Tubulin-Different-Phenotype (%)” value [2] was 5%. For the same compound, the “Total Cell Count” value [2] was 141, the “Population Apoptotic (%)” value [3] was 100% and the “Population Fragmented Nuclei (%)” value [3] was 25%. For the same compound, the “Population Healthy Nuclei (%)” value [3] was 67%, the “Population Hoechst High Intensity Objects (%)” value [3] was 2% and the “Population Membrane Permeable-Phenotype (%)” value [3] was 9%. For the same compound, the “Population Mitochondria Different-Phenotype (%)” value [3] was 3%, the “Population Mitotic Cells (%)” value [3] was 0% and the “Population Normal (%)” value [3] was 97%. The “Population Pyknosed Nuclei (%)” value [3] was 6%, the “Population Tubulin-Different-Phenotype (%)” value [3] was 3% and the “Total Cell Count” value [3] was 234. The “Population Apoptotic (%)” value [4] was 66%, the “Population Fragmented Nuclei (%)” value [4] was 18% and the “Population Healthy Nuclei (%)” value [4] was 77%. For the same compound, the “Population Hoechst High Intensity Objects (%)” value [4] was 4%, the “Population Membrane Permeable-Phenotype (%)” value [4] was 3% and the “Population Mitochondria Different-Phenotype (%)” value [4] was 1%. For the same compound, the “Population Mitotic Cells (%)” value [4] was 33%, the “Population Normal (%)” value [4] was 95% and the “Population Pyknosed Nuclei (%)” value [4] was 3%. The “Population Tubulin-Different-Phenotype (%)” value [4] was 1%, the “Total Cell Count” value [4] was 89 and the “Population Apoptotic (%)” value [5] was 92%. For the same compound, the “Population Fragmented Nuclei (%)” value [5] was 22%, the “Population Healthy Nuclei (%)” value [5] was 69% and the “Population Hoechst High Intensity Objects (%)” value [5] was 1%. For the same compound, the “Population Membrane Permeable-Phenotype (%)” value [5] was 4%, the “Population Mitochondria Different-Phenotype (%)” value [5] was 0% and the “Population Mitotic Cells (%)” value [5] was 7%. For the same compound, the “Population Normal (%)” value [5] was 98%, the “Population Pyknosed Nuclei (%)” value [5] was 8% and the “Population Tubulin-Different-Phenotype (%)” value [5] was 3%. For the same compound, the “Total Cell Count” value [5] was 327, the “Population Apoptotic (%)” value [6] was 90% and the “Population Fragmented Nuclei (%)” value [6] was 13%. The “Population Healthy Nuclei (%)” value [6] was 80%, the “Population Hoechst High Intensity Objects (%)” value [6] was 0% and the “Population Membrane Permeable-Phenotype (%)” value [6] was 6%. The “Population Mitochondria Different-Phenotype (%)” value [6] was 3%, the “Population Mitotic Cells (%)” value [6] was 10% and the “Population Normal (%)” value [6] was 99%. For the same compound, the “Population Pyknosed Nuclei (%)” value [6] was 6%, the “Population Tubulin-Different-Phenotype (%)” value [6] was 4% and the “Total Cell Count” value [6] was 159. The “Population Apoptotic (%)” value [7] was 88%, the “Population Fragmented Nuclei (%)” value [7] was 22% and the “Population Healthy Nuclei (%)” value [7] was 71%. The “Population Hoechst High Intensity Objects (%)” value [7] was 1%, the “Population Membrane Permeable-Phenotype (%)” value [7] was 5% and the “Population Mitochondria Different-Phenotype (%)” value [7] was 3%. The “Population Mitotic Cells (%)” value [7] was 11%, the “Population Normal (%)” value [7] was 98% and the “Population Pyknosed Nuclei (%)” value [7] was 6%. The “Population Tubulin-Different-Phenotype (%)” value [7] was 3%, the “Total Cell Count” value [7] was 272 and the “Population Apoptotic (%)” value [8] was 75%. The “Population Fragmented Nuclei (%)” value [8] was 16%, the “Population Healthy Nuclei (%)” value [8] was 75% and the “Population Hoechst High Intensity Objects (%)” value [8] was 4%. The “Population Membrane Permeable-Phenotype (%)” value [8] was 3%, the “Population Mitochondria Different-Phenotype (%)” value [8] was 1% and the “Population Mitotic Cells (%)” value [8] was 25%. The “Population Normal (%)” value [8] was 95%, the “Population Pyknosed Nuclei (%)” value [8] was 7% and the “Total Cell Count” value [8] was 113. For the same compound, the “Population Apoptotic (%)” value [9] was 88%, the “Population Fragmented Nuclei (%)” value [9] was 16% and the “Population Healthy Nuclei (%)” value [9] was 74%. For the same compound, the “Population Hoechst High Intensity Objects (%)” value [9] was 2%, the “Population Membrane Permeable-Phenotype (%)” value [9] was 5% and the “Population Mitochondria Different-Phenotype (%)” value [9] was 2%. The “Population Mitotic Cells (%)” value [9] was 11%, the “Population Normal (%)” value [9] was 97% and the “Population Pyknosed Nuclei (%)” value [9] was 9%. For the same compound, the “Population Tubulin-Different-Phenotype (%)” value [9] was 2%, the “Total Cell Count” value [9] was 442 and the “Population Apoptotic (%)” value [10] was 94%. The “Population Fragmented Nuclei (%)” value [10] was 15%, the “Population Healthy Nuclei (%)” value [10] was 76% and the “Population Hoechst High Intensity Objects (%)” value [10] was 3%. For the same compound, the “Population Membrane Permeable-Phenotype (%)” value [10] was 6%, the “Population Mitochondria Different-Phenotype (%)” value [10] was 3% and the “Population Mitotic Cells (%)” value [10] was 5%. For the same compound, the “Population Normal (%)” value [10] was 96%, the “Population Pyknosed Nuclei (%)” value [10] was 8% and the “Population Tubulin-Different-Phenotype (%)” value [10] was 5%. For the same compound, the “Total Cell Count” value [10] was 215, the “Population Apoptotic (%)” value [11] was 96% and the “Population Fragmented Nuclei (%)” value [11] was 23%. For the same compound, the “Population Healthy Nuclei (%)” value [11] was 69%, the “Population Hoechst High Intensity Objects (%)” value [11] was 2% and the “Population Membrane Permeable-Phenotype (%)” value [11] was 6%. For the same compound, the “Population Mitochondria Different-Phenotype (%)” value [11] was 1%, the “Population Mitotic Cells (%)” value [11] was 3% and the “Population Normal (%)” value [11] was 97%. For the same compound, the “Population Pyknosed Nuclei (%)” value [11] was 7%, the “Population Tubulin-Different-Phenotype (%)” value [11] was 4% and the “Total Cell Count” value [11] was 365. For the same compound, the “Population Apoptotic (%)” value [12] was 85%, the “Population Fragmented Nuclei (%)” value [12] was 11% and the “Population Healthy Nuclei (%)” value [12] was 83%. The “Population Hoechst High Intensity Objects (%)” value [12] was 5%, the “Population Membrane Permeable-Phenotype (%)” value [12] was 5% and the “Population Mitotic Cells (%)” value [12] was 14%. For the same compound, the “Population Normal (%)” value [12] was 94%, the “Population Pyknosed Nuclei (%)” value [12] was 5% and the “Total Cell Count” value [12] was 147.

Source: ChEMBL document CHEMBL5058577, “EUbOPEN Chemogenomics Library 2 (Multiplex)” (2022)
